In this experiment the target is T1, Nuclear factor of activated T-cells, cytoplasmic 1 (Homo sapiens, UniProt O95644).
T1 sequence (O95644 whole entry): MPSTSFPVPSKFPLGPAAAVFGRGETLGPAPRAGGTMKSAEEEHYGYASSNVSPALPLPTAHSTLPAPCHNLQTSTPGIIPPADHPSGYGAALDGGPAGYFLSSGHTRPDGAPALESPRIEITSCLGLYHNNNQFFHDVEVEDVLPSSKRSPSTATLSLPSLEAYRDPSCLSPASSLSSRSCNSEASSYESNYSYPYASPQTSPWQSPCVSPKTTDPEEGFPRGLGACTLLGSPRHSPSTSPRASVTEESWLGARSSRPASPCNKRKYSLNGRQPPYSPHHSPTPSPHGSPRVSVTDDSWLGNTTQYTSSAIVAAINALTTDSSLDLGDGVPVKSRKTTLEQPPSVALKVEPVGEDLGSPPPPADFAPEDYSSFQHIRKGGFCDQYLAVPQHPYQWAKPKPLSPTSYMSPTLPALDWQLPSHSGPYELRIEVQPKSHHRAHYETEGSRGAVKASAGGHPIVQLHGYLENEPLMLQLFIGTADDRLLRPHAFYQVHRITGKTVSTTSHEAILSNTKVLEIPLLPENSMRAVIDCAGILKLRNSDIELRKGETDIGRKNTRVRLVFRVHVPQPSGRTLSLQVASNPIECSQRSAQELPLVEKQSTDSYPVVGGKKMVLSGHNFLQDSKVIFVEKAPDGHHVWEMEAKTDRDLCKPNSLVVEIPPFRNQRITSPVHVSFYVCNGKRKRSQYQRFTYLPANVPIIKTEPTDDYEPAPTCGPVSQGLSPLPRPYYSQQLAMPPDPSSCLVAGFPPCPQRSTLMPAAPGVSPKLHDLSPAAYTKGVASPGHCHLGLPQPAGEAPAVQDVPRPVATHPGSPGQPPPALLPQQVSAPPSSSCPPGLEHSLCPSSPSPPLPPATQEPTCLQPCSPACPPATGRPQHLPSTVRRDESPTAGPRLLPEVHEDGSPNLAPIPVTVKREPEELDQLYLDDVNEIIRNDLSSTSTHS
Description: Inhibition of NFATC activity in HEK293T cells preincubated for 2 hrs followed by ionomycin/phorbol 12-myristate 13-acetate stimulation and measured after 4 hrs by luciferase reporter assay. In outline:
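HEK 293T cells (7.5 × 10⁴/well) co-transfected by CaCl₂ method with 100 ng 3xNFAT-luc and 1 ng pRLnull as transfection control. At 24 h, compound added for 2 h, then stimulated with 1 µM ionomycin, PMA and CaCl₂ for 4 h (20 ng/ml PMA and 2 mM CaCl₂ per figure legend). Luciferase read from crude extracts, relative to stimulated no-compound control (100%). Single doses 50 and 5 μM; dose-response 0.1–50 μM. IC50 by nonlinear regression; 3 experiments in triplicate.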

Structures are written as SMILES.

`Cc1ccc(C(=O)NCC(=O)Nc2cc(S(=O)(=O)Nc3ccc(Cl)cc3)ccc2Cl)s1` gave a concentration for half-maximal inhibition (IC50) of 4.5 µM.

`CS(=O)(=O)NCc1cccc(NC(=O)c2ccc3[nH]ccc3c2)c1` returned an IC50 of 11.6 µM.

With `CS(=O)(=O)NCc1cccc(NC(=O)c2csc3ccccc23)c1`, the half-maximal inhibitory concentration (IC50) is 18.7 µM.

The record behind these values is BindingDB's records for PubMed 35700596 (2022).
